Results of several laboratories.
Each line is one published result; the experiments were not run side by side.
MPO: Myeloperoxidase (MPO, Homo sapiens, UniProt P05164)
CES2: Cocaine esterase (CES2, Homo sapiens, UniProt O00748)
UDP-N-acetylglucosamine--dolichyl-phosphate N-acetylglucosaminephosphotransferase: UDP-N-acetylglucosamine--dolichyl-phosphate N-acetylglucosaminephosphotransferase (Homo sapiens, UniProt Q9H3H5)
CHRM5: Muscarinic acetylcholine receptor M5 (CHRM5, Homo sapiens, UniProt P08912)

SMILES	target	assay	setting	IC50 [µM]
CC(C)OCCn1c(=S)[nH]c(=O)c2[nH]ccc21	MPO	enzyme activity, inhibitor, fluorescence	–	0.038
COc1cc2c(cc1OC)C(=O)/C(=C/c1ccc(C)cc1F)C2	CES2	enzyme activity, inhibitor, fluorescence	with preincubation	> 100
NC/C(=C\F)COc1cccc(Cn2c(=S)[nH]c(=O)c3[nH]cnc32)c1	MPO	enzyme activity, inhibitor, fluorescence	–	0.017
NCC(=O)O	ltaA (Aeromonas jandaei, UniProt O07051)	enzyme activity, inhibitor	–	990
CC[N+](CC)(CC)Cc1ccccc1.CC[N+](CC)(CC)Cc1ccccc1.[Br][Co-2]([Br])([Br])[Br]	MPO	enzyme activity, inhibitor, absorbance	–	8.53
CO[C@H]1[C@H](O[C@H]([C@H]2O[C@@H](n3ccc(=O)[nH]c3=O)[C@H](O)[C@@H]2O)[C@H](NCCCNC(=O)[C@@H](NC(=O)[C@@H](NC(=O)N[C@H](C(=O)O)C(C)C)[C@@H]2CCN=C(N)N2)[C@@H](OC(=O)CCCCCCCCCCCCN(O)C(=N)N)C(C)C)C(=O)O)O[C@H](CN)[C@H]1O	UDP-N-acetylglucosamine--dolichyl-phosphate N-acetylglucosaminephosphotransferase	enzyme activity, inhibitor	–	0.18
O=C(CCNC(=O)CNC(=O)CC(c1ccccc1)(c1ccccc1)c1ccccc1)NCC1CCN(Cc2ccc(F)cc2)CC1	CHRM5	ligand displacement, radioligand	cell membranes	35.2
O=C(O[C@@H]1[C@@H](O)[C@H](Oc2cc(O)c3c(c2)O[C@H](c2ccccc2)CC3=O)O[C@@H]2COC(=O)c3cc(O)c(O)c(O)c3-c3c(cc(O)c(O)c3O)C(=O)O[C@@H]12)c1cc(O)c(O)c(O)c1	Protein disulfide-isomerase A6 (PDIA6, Homo sapiens, UniProt Q15084)	enzyme activity, inhibitor, fluorescence	–	1.5
O=C(c1ccc(F)c(F)c1Nc1ccc(I)cc1F)N1CC(O)([C@@H]2CCCCN2)C1	CES2	enzyme activity, inhibitor, fluorescence	with preincubation	> 100
Cn1cc(C2=C(c3cn(CCCSC(=N)N)c4ccccc34)C(=O)NC2=O)c2ccccc21	Serine/threonine-protein kinase 10 (STK10, Homo sapiens, UniProt O94804)	enzyme activity, inhibitor	–	0.118
CCc1cc2c(cc1N1CCC(N3CCOCC3)CC1)C(C)(C)c1[nH]c3cc(C#N)ccc3c1C2=O	CES2	enzyme activity, inhibitor, fluorescence	with preincubation	> 100
CO[C@H]1[C@H](O[C@H]([C@H]2O[C@@H](n3ccc(=O)[nH]c3=O)[C@H](O)[C@@H]2O)[C@H](NCCCNC(=O)[C@@H](NC(=O)[C@@H](NC(=O)N[C@H](C(=O)O)C(C)C)[C@@H]2CCN=C(N)N2)[C@@H](O)C(C)C)C(=O)O)O[C@H](CN)[C@H]1O	UDP-N-acetylglucosamine--dolichyl-phosphate N-acetylglucosaminephosphotransferase	enzyme activity, inhibitor	–	> 50
O=C(CCNC(=O)CNC(=O)CC(c1ccccc1)(c1ccccc1)c1ccccc1)NC[C@@H]1CCCN(Cc2cccnc2F)C1	CHRM5	ligand displacement, radioligand	cell membranes	> 30
COc1cc2c(cc1OC)C(=O)/C(=C/c1cc3ccccc3c3ccccc13)C2	CES2	enzyme activity, inhibitor, fluorescence	with preincubation	2.98
Cc1nn(-c2nc3ccccc3[nH]2)c(O)c1C(c1ccccn1)c1c(C)nn(-c2nc3ccccc3[nH]2)c1O	Cyclic GMP-AMP synthase (CGAS, Homo sapiens, UniProt Q8N884)	enzyme activity, inhibitor	–	> 40
